Consider two compounds from article PMC3319156 (Journal of Medicinal Chemistry, 2011).

Bounds are passed on as bounds.

Assay [1] addresses T1, Tyr705 of Stat3 (Homo sapiens, UniProt P40763). Nature of the assay: Inhibition of constitutive Stat3 Tyr705 phosphorylation in MDA-MB-468 cells. The format is cell-based. In a few lines:
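MDA-MB-468 cells (4 × 10^5/well) were grown overnight in DMEM with 10% FCS. Prodrug was given from a 10 mM DMSO stock prepared fresh, for 2 h, or over a time course. After ice-cold PBS washes, cells were lysed (Hepes pH 7.4, Triton X-100, NaF, vanadate, protease inhibitors). 12 µg protein went on 8% SDS-PAGE/PVDF with 5% BSA block. Blots were probed for pStat3 Y705 by ECL, stripped at 50°C, and reprobed for total Stat3.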

Assay [2] addresses T1, Tyr705 of Stat3. The note with it: MDA-MB-468; cited from earlier work.
Assay [3] concerns the target pTyr705 Stat3 (Homo sapiens, UniProt P40763). The format is cell-based. The conditions noted are these: MDA-MB-468, 5 µM, 2 h. The method, boiled down: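 MDA-MB-468 cells on slides were given DMSO or 5 µM test compound for 2 h. Cells were fixed in 4% paraformaldehyde, permeabilized with 0.5% Triton X-100 and blocked with 3% BSA. Staining used anti-pTyr705 Stat3 and an Alexa Fluor 594 secondary. Confocal imaging used identical microscope settings throughout.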

The target in assay [4] is T2, Stat3 (Homo sapiens, UniProt P40763). As to the kind of experiment: EGF-stimulated Stat3 phosphorylation in MDA-MB-468 cells. The format is cell-based. The conditions noted are these: MDA-MB-468, 5 µM, 1.5 h then EGF 30 min.
Assay [5] relates to Tyr694 of Stat5. As to the kind of experiment: Stat5 Tyr694 phosphorylation in MDA-MB-468 cells. The format is cell-based.
Assay [6] concerns Ser473 of Akt. As to the kind of experiment: Akt Ser473 phosphorylation in MDA-MB-468 cells. The format is cell-based.
Assay [7] relates to Tyr861 of the focal adhesion kinase (FAK). As to the kind of experiment: Constitutive FAK Tyr861 phosphorylation in MDA-MB-468 cells. The format is cell-based. The method, boiled down: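 Constitutive signal, no stimulus: MDA-MB-468 cells were plated overnight in DMEM/10% FCS and given test compound from a 10 mM DMSO stock for 2 h. Cells were lysed in Hepes pH 7.4 detergent buffer with phosphatase and protease inhibitors. Protein was separated by SDS-PAGE, blotted to PVDF, blocked with 5% BSA, and probed for pTyr861 FAK and total FAK.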

The target in assay [8] is T3, Tyr701 of Stat1 (Homo sapiens, UniProt P42224).
T3 sequence (P42224 1-750): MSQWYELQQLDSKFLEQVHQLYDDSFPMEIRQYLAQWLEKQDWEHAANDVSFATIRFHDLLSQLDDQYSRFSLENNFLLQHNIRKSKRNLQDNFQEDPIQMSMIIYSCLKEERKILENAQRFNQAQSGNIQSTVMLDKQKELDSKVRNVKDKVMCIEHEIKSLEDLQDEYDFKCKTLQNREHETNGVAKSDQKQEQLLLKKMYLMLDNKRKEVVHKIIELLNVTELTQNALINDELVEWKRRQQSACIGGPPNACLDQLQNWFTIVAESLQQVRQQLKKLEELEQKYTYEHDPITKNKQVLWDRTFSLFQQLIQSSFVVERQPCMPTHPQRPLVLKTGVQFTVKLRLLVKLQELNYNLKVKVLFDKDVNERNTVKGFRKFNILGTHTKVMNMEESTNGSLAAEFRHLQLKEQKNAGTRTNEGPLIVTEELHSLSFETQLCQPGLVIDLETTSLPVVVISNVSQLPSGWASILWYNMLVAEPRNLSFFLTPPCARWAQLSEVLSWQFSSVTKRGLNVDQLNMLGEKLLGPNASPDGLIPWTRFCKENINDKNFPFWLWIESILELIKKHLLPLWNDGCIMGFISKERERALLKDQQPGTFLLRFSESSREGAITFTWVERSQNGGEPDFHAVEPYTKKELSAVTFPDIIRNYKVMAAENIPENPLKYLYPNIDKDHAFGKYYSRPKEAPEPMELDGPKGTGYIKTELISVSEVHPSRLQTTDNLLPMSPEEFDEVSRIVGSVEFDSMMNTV
As to the kind of experiment: IFNγ-stimulated Stat1 Tyr701 phosphorylation in MDA-MB-468 cells. The format is cell-based. The note with it: MDA-MB-468, 1.5 h then 30 min IFNγ. The method, boiled down: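 MDA-MB-468 cells were prepared as for the Stat3 assay (plated overnight in DMEM/10% FCS) and exposed to increasing test compound concentrations for 1.5 h. Interferon γ was then added at 25 ng/mL for 30 min. Lysates were run on PAGE, blotted to PVDF, and probed for pTyr701 Stat1 and total Stat1 with chemiluminescent detection.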

In assay [9] the test system is p38 MAPK. Nature of the assay: p38 MAPK phosphorylation in HCC-827 NSCLC cells. The format is cell-based.
Assay [10] deals with Ser473 of Akt. Nature of the assay: Akt Ser473 phosphorylation in HCC-827 NSCLC cells. The format is cell-based.
Assay [11] deals with cyclin D1. Nature of the assay: Expression of downstream gene cyclin D1 in MDA-MB-468 cells. The format is cell-based. The conditions noted are these: MDA-MB-468, 5 µM.
The test system of assay [12] is Bcl-xL. As to the kind of experiment: Expression of downstream gene Bcl-xL in MDA-MB-468 cells. The format is cell-based. The conditions noted are these: MDA-MB-468, 5 µM.
Assay [13] concerns cyclin D1. As to the kind of experiment: Expression of cyclin D1 in HCC-827 cells. The conditions noted are these: HCC-827, 5 µM. The format is cell-based.
In assay [14] the test system is survivin. As to the kind of experiment: Expression of survivin in HCC-827 cells. The format is cell-based. The note with it: HCC-827 lung line, 5 µM.
Assay [15] concerns survivin. As to the kind of experiment: Expression of survivin in MDA-MB-468 cells. The format is cell-based. The conditions noted are these: MDA-MB-468 breast line, data not shown.
For assay [16], the target named is T2, Stat3. Nature of the assay: IL-6-stimulated Stat3 phosphorylation in MeWo melanoma cells. The conditions noted are these: 1.5 hour exposure then IL-6. The format is cell-based. In a few lines: (§1)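 Hey, MeWo and A375 cells were seeded at 3 × 10^5 cells/well in RPMI1640 and cultured overnight, with a media change. Cells then received increasing test compound concentrations for 2 h. IL-6 at 10 ng/mL was present for the last 30 min. Lysates were blotted for pStat3 Y705 and total Stat3 as in the constitutive assay.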

Assay [17] has as its target T2, Stat3. As to the kind of experiment: IL-6-stimulated Stat3 phosphorylation in A375 melanoma cells. The format is cell-based. The note with it: A375, 1.5 hour exposure then IL-6. In a few lines:
as §1

The target in assay [18] is T2, Stat3. Nature of the assay: IL-6-stimulated Stat3 phosphorylation in HEY ovarian cancer cells. The conditions noted are these: 1.5 hour exposure then IL-6. The format is cell-based. In a few lines: as §1
Assay [19] deals with T2, Stat3. As to the kind of experiment: Constitutive Stat3 phosphorylation in SKOV3ip ovarian cancer cells. The format is cell-based. In a few lines:
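SKOV3-ip cells were seeded at 3 × 10^5 cells/well in McCoy's 5A medium and handled as for MDA-MB-468. Prodrug was added from a 10 mM DMSO stock made just before use, for 2 h. Cells were lysed in Hepes pH 7.4/Triton X-100 buffer with phosphatase and protease inhibitors. 12 µg protein was run on 8% SDS-PAGE, blotted for pStat3 Y705 by ECL, then stripped and reprobed for total Stat3.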

The target of assay [20] is T2, Stat3. As to the kind of experiment: Stat3 phosphorylation in HCC-827 non-small-cell lung cancer cells. The format is cell-based. The note with it: HCC-827, 5 µM.
For assay [21], the system named is MDA-MB-468 cells. Nature of the assay: Cytotoxicity to MDA-MB-468 cells, MTT assay. The format is cell-based. The conditions noted are these: MDA-MB-468, treated daily for three days. In a few lines:
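MDA-MB-468 cells in DMEM with 10% FBS were plated at 1500 cells/well in triplicate, and the medium was changed the next day. Prodrug was dissolved fresh in ethanol to a 10 mM stock, diluted, and added. Further doses went into the same medium at 24 and 48 h, with final ethanol below 1%. Viability was read by MTT.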

In assay [22] the test system is H528. As to the kind of experiment: Growth inhibition of H528 NSCLC cells. The note with it: H528, 5–10 µM, data not shown. The format is cell-based.
Setting [23] is: MDA-MB-468, 2 h treatment, western blot.
[24] abbreviates: MDA-MB-468, single dose of 5 µM.
Where [25] appears, read: MDA-MB-468, 5 µM, 1.5 h then EGF 30 min.
Setting [26] is: MDA-MB-468, 25 µM, two hour treatment.

T1 sequence (P40763 whole entry): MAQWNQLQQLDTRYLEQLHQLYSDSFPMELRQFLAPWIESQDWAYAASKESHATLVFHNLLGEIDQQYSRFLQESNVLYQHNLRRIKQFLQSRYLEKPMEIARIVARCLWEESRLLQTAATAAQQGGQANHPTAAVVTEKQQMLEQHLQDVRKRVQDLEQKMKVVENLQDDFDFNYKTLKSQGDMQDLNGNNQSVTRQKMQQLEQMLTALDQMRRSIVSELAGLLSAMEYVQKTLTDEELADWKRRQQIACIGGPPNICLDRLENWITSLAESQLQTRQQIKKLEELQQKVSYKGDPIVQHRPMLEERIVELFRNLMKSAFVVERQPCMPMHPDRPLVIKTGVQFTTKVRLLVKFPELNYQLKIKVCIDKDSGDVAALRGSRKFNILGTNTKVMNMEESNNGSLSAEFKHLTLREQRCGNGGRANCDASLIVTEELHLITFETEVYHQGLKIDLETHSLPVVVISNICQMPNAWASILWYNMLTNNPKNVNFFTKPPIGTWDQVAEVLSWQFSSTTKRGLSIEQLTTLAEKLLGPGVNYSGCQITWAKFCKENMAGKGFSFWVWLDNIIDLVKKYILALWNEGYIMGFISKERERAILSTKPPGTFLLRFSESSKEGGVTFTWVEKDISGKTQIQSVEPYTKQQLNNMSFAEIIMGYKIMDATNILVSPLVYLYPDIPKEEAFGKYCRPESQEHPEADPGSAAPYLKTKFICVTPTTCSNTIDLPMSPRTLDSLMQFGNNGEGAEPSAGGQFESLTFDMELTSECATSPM
T2 sequence (P40763 whole entry): as above
pTyr705 Stat3, sequence (P40763 whole entry): as above

In the case of `CC(C)(C)C(=O)OCOP(=O)(OCOC(=O)C(C)(C)C)C(F)(F)c1ccc(/C=C/C(=O)N[C@H]2CCc3cccc4c3N(C2=O)[C@H](C(=O)N[C@@H](CCC(N)=O)C(=O)NCc2ccccc2)C4)cc1` [compound 3], the “effect on level of pStat3” value in assay [1] (MDA-MB-468, 2 h, increasing concentrations) is given as “reduced the level of pStat3 in a dose-dependent manner”. Further, in assay [2], the “concentration that completely inhibited constitutive phosphorylation of Stat3 Tyr705” value is given as 10 µM.
Usually inhibition stands for the relative decrease from the control value, in per cent. A high value points to a strong effect. Regarding `C/C(=C\C(=O)N[C@H]1CCc2cccc3c2N(C1=O)[C@H](C(=O)N[C@H](C)CCC(N)=O)C3)c1ccc(C(F)(F)P(=O)(OCOC(=O)C(C)(C)C)OCOC(=O)C(C)(C)C)cc1` [compound 34, βMF2Pm(POM2)Cinn-Haic-Apa], in assay [1] (setting [23]), the “concentration at which pStat3 was completely inhibited” value is 0.5 µM. In addition, the “concentration with noticeable inhibition of pStat3” value in [1] (setting [23]) was determined as 0.1 µM. In addition, the “time at which pStat3 formation was completely inhibited” value in assay [1] (setting [24]) came to 30 min. Moreover, the “time for which complete inhibition of pStat3 was sustained” value in [1] (setting [24]) is reported as 4 h. For the same compound, the pStat3 nuclear localization entry in [3] is “abrogated nuclear localization”. Further, the “increase in Stat3 phosphorylation induced by EGF” value in assay [4] is reported as “completely inhibited”. Further, the Stat5 phosphorylation result in assay [5] (setting [25]) was “not inhibited”. Further, the “Stat5 phosphorylation at high concentration” value in [5] (setting [26]) is “inhibited phosphorylation”. Moreover, the “Akt Ser473 phosphorylation” value in assay [6] (setting [25]) is on record as “do not inhibit Akt phosphorylation”. Further, in assay [6] (setting [26]), the “Akt phosphorylation at high concentration” value was “inhibited phosphorylation”. Moreover, the “FAK phosphorylation at high concentration” value in assay [7] (setting [26]) is recorded as “inhibited phosphorylation”. The “FAK Tyr861 phosphorylation” value in [7] (MDA-MB-468, 2 h treatment) was “no reduction of Tyr861 phosphorylation”. The “concentration of complete inhibition of Stat1 phosphorylation” value in assay [8] worked out at 5 µM. Further, in [9], the “phosphorylation of p38 MAPK” value was “no effect”. Besides, in [10], the “phosphorylation of Ser473 of Akt” value is “no effect”. Moreover, the “expression of cyclin D1” value in assay [11] was “No inhibition”; in assay [13] it was “not inhibited”. In addition, the “expression of Bcl-xL” value in assay [12] is “No inhibition”. For the same compound, the expression of survivin entry in assay [14] and in assay [15] was “reduced” in each case. Further, the “IL-6-induced pStat3 formation” value in [16], in [17] and in [18] was “inhibited pStat3 formation” each time. Further, in assay [19], the “concentration at which constitutively activated Stat3 was completely inhibited” value was 1 µM. The “duration of pStat3 inhibition” value in assay [20] is “at least 4 h”. For the same compound, in [20] (24 h), the “pStat3 level at 24 h” value is recorded as “had not returned to pretreatment levels”. For the same compound, the “survival curves with daily dosing compared with single dose” value in assay [21] is given as “little change in the survival curves”. In addition, the inhibition in [22] is below 20%.
